In paper PMC7616937 (Chemical communications (Cambridge, England), 2019):
Peptide text beside a SMILES is read from it.

Legend:
[1] = Kinetics of fibrillation by Thioflavin T; format: physicochemical; settings: Fig. 3g
Summary of the method: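 Peptide fibrillation was tracked by Thioflavin T fluorescence, either with peptide alone or with lipid vesicles mimicking mammalian plasma membranes. The vesicles were made of 1,2-dioleoyl-sn-glycero-3-phosphocholine (DOPC), cholesterol and sphingomyelin.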

[2] = Kinetics of fiber formation by TEM imaging; format: physicochemical; settings: Fig. 2a, b
[3] = tested on: neuronal dysfunction; settings: observation from the literature, no reference printed at b17; compare b4, ref 7a; cited from earlier work

## CC(=O)N[C@@H](CCCCN)C(=O)N[C@@H](CC(C)C)C(=O)N[C@H](C(=O)N[C@@H](Cc1ccccc1)C(=O)N[C@@H](Cc1ccccc1)C(=O)N[C@@H](C)C(=O)N[C@@H](CCC(=O)O)C(N)=O)C(C)C [Aβ(16-22), Ac-KLVFFAE-NH2] (Ac-KLVFFAE-NH2)
[1]; peptide only, without lipid vesicles, followed for 96 hours
  ThT fluorescence during kinetic measurement: dramatic increase in fluorescence
[1]; with DOPC/Chol/Sph lipid vesicles
  effect of addition of lipid vesicles on ThT fluorescence / fibrillation: inhibition of the fibrillation process
[2]
  time to mature fibers / completion of self-assembly: four to seven days

## Aβ(1-42): full length Aβ peptide
[3]
  toxicity: high toxicity
